12 molecules from ChEMBL document CHEMBL1287756, “Design and synthesis of an androgen receptor pure antagonist (CH5137291) for the treatment of castration-resistant prostate cancer” (Bioorg Med Chem, 2010) can be followed below.

The source made the active and inactive calls. No cut-off for these calls is given here. Bounds are passed on as bounds.

In one data set the target is T1, Androgen receptor (Homo sapiens, UniProt P10275).
T1 sequence (P10275 whole entry): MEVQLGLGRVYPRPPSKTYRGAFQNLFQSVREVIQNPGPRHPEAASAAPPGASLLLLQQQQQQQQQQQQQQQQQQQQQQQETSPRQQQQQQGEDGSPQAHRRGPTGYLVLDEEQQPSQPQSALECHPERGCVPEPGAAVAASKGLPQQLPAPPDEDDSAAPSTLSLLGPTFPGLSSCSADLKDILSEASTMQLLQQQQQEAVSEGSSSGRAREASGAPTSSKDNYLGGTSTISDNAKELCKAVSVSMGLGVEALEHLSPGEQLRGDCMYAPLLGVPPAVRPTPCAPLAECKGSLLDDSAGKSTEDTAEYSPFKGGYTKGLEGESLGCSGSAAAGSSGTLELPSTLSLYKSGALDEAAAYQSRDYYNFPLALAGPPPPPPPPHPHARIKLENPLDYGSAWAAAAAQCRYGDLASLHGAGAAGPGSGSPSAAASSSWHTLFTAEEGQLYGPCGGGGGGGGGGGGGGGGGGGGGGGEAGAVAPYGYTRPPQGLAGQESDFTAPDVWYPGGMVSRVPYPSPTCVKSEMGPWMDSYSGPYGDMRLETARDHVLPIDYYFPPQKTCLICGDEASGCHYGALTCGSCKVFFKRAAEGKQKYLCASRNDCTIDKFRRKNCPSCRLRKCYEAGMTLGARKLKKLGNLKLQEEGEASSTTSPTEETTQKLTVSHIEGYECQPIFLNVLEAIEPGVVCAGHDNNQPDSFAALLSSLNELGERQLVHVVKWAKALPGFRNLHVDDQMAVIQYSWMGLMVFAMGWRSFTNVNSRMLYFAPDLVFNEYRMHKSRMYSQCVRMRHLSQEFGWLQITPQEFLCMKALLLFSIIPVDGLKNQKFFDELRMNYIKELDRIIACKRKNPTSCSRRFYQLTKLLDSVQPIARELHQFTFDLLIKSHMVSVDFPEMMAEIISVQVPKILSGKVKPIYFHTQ
Kind of data set: Antagonist activity at human AR expressed in human HeLa cells co-transfected with MMTV-Luc-Hyg after 48 hrs by transient-luciferase reporter gene assay. In kind it is functional, cell-based. On the technique in general: Reporter assays use an easily measured gene product as a stand-in for the process of interest.

A short description of data set [1]: Metabolic stability in human liver microsomes assessed as compound remaining after 15 mins by LC-MS/MS analysis. The settings on record: read-out: Stability. The data set is classed as ADME, Microsome. Summed up: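 Human liver microsomes in phosphate buffer (pH 7.4) with NADPH added. Percent of parent compound remaining measured after 15 min.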
Data set [2] in a line: Membrane permeability by PAMPA assay. In kind it is ADME. The settings on record: read-out: permeability. (In PAMPA a lipid-coated filter parts donor from acceptor wells.)
For data set [3], the species on record is Mus musculus. As to the kind of experiment: Antiandrogenic activity in castrated mouse assessed as reduction in wet weight gain of seminal vesicle. The data set is classed as functional. The method in brief: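 Castrated mice, n = 4 or 5 per group; antiandrogenic activity read as change in seminal vesicle wet weight.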
The target of the next data set is hERG (KCNH2) (Homo sapiens, UniProt Q12809). Kind of data set: Inhibition of human ERG at 10 uM by whole cell patch-clamp technique. Summed up:
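hERG current recorded by whole-cell patch clamp; one experiment run in duplicate.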

For data set [4], the target named is T2, Androgen receptor (Homo sapiens) (UniProt P10275).
T2 sequence (whole entry): T1 sequence (P10275 whole entry)
To be noted: HeLa.

Data set [5] in a line: Metabolic stability in monkey liver microsomes assessed as compound remaining after 30 mins by LC-MS/MS analysis. The data set is classed as ADME, Macaca mulatta, Microsome. To be noted: rhesus monkey, read-out: Stability. A general note: Microsomes from liver hold many membrane-bound enzymes, among them those of drug oxidation.
A short description of data set [6]: Metabolic stability in rat liver microsomes assessed as compound remaining after 30 mins by LC-MS/MS analysis. In kind it is ADME, Microsome. To be noted: read-out: Stability.
Data set [7] is described as follows: Metabolic stability in dog liver microsomes assessed as compound remaining after 30 mins by LC-MS/MS analysis. In kind it is ADME, Canis lupus familiaris, Microsome. The settings on record: read-out: Stability.
Data set [8] is described as follows: Metabolic stability in human liver microsomes assessed as compound remaining after 30 mins by LC-MS/MS analysis. To be noted: read-out: Stability. The data set is classed as ADME, Microsome.
The nature of data set [9]: Metabolic stability in mouse liver microsomes assessed as compound remaining after 30 mins by LC-MS/MS analysis. To be noted: read-out: Stability. In kind it is ADME, Microsome.
For a further data set, the system named is Canis familiaris. As to the kind of experiment: Cardiotoxicity in anesthetized dog assessed as QT prolongation by electrocardiographic analysis. The data set is classed as toxicity, organism-based, Canis lupus familiaris. To be noted: in vivo.
The test system of data set [10] is LNCaP. Kind of data set: Antitumor activity against human bicalutamide-resistant LNCAP cells xenografted in SCID mouse assessed as inhibition of tumor growth at 10 mg/kg, po qd for seven cycles of 5 days on, 2 days off. The data set is classed as functional, organism-based. The arrangement: dose 10 mg/kg. The method in brief:
(§1)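 LNCaP-BC2 cells (2 × 10^6) inoculated subcutaneously into castrated 6-week-old male SCID mice. Randomised at tumour size 90–400 mm3, n = 5 per group. Oral dosing once daily in 5% gum arabic at 10 mL/kg, seven cycles of 5 days on and 2 days off. Tumour size and plasma PSA measured after 17 days. PSA expressed as day 17 level relative to day 0 level.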

For data set [11], the system named is LNCaP. As to the kind of experiment: Antitumor activity against human bicalutamide-resistant LNCAP cells xenografted in SCID mouse assessed as inhibition of tumor growth at 100 mg/kg, po qd for seven cycles of 5 days on, 2 days off. The data set is classed as functional, organism-based. The arrangement: dose 100 mg/kg. The method in brief: as §1
Data set [12] concerns Mus musculus. Kind of data set: Inhibition of prostate specific antigen production in human bicalutamide-resistant LNCAP cells xenografted SCID mouse at 10 mg/kg, po qd for seven cycles of 5 days on and 2 days off measured on day 17. The data set is classed as functional, organism-based. The arrangement: dose 10 mg/kg. Summed up: as §1
The subject of data set [13] is Mus musculus. Kind of data set: Inhibition of prostate specific antigen production in human bicalutamide-resistant LNCAP cells xenografted SCID mouse at 100 mg/kg, po qd for seven cycles of 5 days on and 2 days off measured on day 17. In kind it is functional, organism-based. The arrangement: dose 100 mg/kg. The method in brief: as §1

hERG (KCNH2), sequence (Q12809 whole entry): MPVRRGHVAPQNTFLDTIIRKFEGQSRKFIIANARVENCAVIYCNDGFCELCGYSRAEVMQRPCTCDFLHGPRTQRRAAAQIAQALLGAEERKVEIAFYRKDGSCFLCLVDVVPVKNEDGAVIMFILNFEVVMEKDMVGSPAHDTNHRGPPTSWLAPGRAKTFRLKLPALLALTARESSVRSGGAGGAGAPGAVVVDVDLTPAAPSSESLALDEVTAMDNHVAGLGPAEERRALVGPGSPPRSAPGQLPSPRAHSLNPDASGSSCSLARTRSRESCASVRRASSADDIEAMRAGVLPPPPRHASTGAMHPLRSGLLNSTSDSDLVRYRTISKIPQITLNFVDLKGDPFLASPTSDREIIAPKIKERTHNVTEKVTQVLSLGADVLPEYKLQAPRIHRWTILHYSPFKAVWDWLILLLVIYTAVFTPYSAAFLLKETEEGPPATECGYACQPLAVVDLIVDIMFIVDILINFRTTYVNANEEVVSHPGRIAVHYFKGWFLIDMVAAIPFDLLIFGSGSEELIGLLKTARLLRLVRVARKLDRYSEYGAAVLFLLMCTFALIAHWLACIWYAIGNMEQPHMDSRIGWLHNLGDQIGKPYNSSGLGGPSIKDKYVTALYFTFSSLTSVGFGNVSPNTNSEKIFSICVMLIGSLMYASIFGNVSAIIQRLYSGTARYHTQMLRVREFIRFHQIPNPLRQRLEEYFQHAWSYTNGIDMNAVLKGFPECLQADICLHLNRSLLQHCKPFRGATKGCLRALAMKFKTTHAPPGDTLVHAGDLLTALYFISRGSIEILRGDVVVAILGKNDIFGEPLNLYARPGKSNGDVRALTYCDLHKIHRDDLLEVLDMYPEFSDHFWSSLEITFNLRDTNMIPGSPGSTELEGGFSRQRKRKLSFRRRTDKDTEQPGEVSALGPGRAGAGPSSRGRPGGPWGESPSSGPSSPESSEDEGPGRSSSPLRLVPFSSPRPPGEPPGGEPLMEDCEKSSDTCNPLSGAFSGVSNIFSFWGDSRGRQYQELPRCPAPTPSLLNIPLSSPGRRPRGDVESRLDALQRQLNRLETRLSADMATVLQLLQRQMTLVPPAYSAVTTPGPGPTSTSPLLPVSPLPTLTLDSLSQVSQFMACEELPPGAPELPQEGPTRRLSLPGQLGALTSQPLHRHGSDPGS

Take `CC1(C)C(=O)N(c2ccc(C#N)c(Cl)c2)C(=S)N1c1cccc(S(N)(=O)=O)n1`: 600 nM corresponded to half-maximal inhibition against Androgen receptor (IC50). The remaining at 0.25 h in [1] amounted to 100%. Also, the Papp in data set [2] came to 1.3 ×10⁻⁶ cm/s. For the same molecule, in the data set listed under Mus musculus [3] (Mus musculus, read-out: ED50), the ED50 (in general, the dose that gives a 50% effect, or the effect in half of the subjects) came out at 6 mg/kg. Also, the inhibition – broadly, the drop in the measured response relative to a control, in per cent – at 10 µM against hERG (KCNH2) came out at 26%. The EC5 in data set [4] was > 10 µM.
`CC1(C)C(=O)N(c2ccc(C#N)c(Cl)c2)C(=S)N1c1cccc(S(N)(=O)=O)c1`: the remaining at 0.25 h in data set [1] worked out at 100%. Also, in data set [2], the Papp worked out at 1.6 ×10⁻⁶ cm/s. In the data set listed under Mus musculus [3] (Mus musculus, read-out: ED50), the ED50 turned out to be 84 mg/kg. The molecule also returned an inhibition at 10 µM at hERG (KCNH2) of 58%. The EC5 in [4] is > 10 µM.
Regarding `CC1(C)NC(=S)N(c2ccc(C#N)c(C(F)(F)F)c2)C1=O`, the remaining at 0.5 h in data set [5], in [6], in data set [7], in [8] and in data set [9] was < 0.001% throughout. The EC5 in data set [4] is 0.001 µM.
On to `CC1(C)C(=O)N(c2ccc(C#N)c(C(F)(F)F)c2)C(=S)N1c1ccnc(S(N)(=O)=O)c1`, for which, at Androgen receptor, 1000 nM corresponded to half-maximal inhibition (IC50). The remaining at 0.25 h in data set [1] was determined as 97%. Besides, the Papp in data set [2] turned out to be 12 ×10⁻⁶ cm/s. Besides, at hERG (KCNH2), the inhibition at 10 µM came out at 0%. The EC5 in data set [4] is > 10 µM.
For the molecule `CC1(C)C(=O)N(c2ccc(C#N)c(C(F)(F)F)c2)C(=S)N1c1cccc(S(N)(=O)=O)n1`, the IC50 (commonly the concentration at which inhibition is half-maximal) on Androgen receptor worked out at 700 nM. For the same molecule, the remaining at 0.25 h in data set [1] is 94%. Moreover, in data set [2], the Papp is 14 ×10⁻⁶ cm/s. Also, the ED50 in the data set filed under Mus musculus [3] (Mus musculus, read-out: ED50) amounted to 7 mg/kg. Also, the inhibition at 10 µM against hERG (KCNH2) came out at 10%. The Activity result in the data set with Canis familiaris is “Non-toxic”. Also, the inhibition entry in the data set on LNCaP [10], with LNCaP [11], with Mus musculus [12] and with Mus musculus [13] was “Active” each time. Moreover, the EC5 in [4] was > 10 µM.
For `CC1(C)NC(=S)N(c2ccc(C#N)c(Cl)c2)C1=O`, the remaining at 0.5 h was 0.027% in data set [5]; 0.075% in [6]; < 0.001% in data set [7]; 0.022% in data set [8]; 0.038% in [9]. Also, the EC5 in [4] was found to be 0.0002 µM.
At Androgen receptor, `CC1(C)C(=O)N(c2ccc(C#N)c(C(F)(F)F)c2)C(=S)N1c1cncc(S(N)(=O)=O)c1` yielded an IC50 of 1000 nM. The remaining at 0.25 h in data set [1] stood at 95%. The Papp in [2] amounted to 14 ×10⁻⁶ cm/s. The ED50 in the data set listed under Mus musculus [3] (Mus musculus, read-out: ED50) was determined as 6 mg/kg. The inhibition at 10 µM against hERG (KCNH2) worked out at 33%. In data set [4], the EC5 was > 10 µM.
For `CC1(C)C(=O)N(c2ccc(C#N)c(C(F)(F)F)c2)C(=S)N1c1ccccc1`, it took 200 nM to reach half-maximal inhibition at Androgen receptor (IC50). Moreover, the remaining at 0.25 h in data set [1] was 80%. Also, the Papp in data set [2] amounted to 0.69 ×10⁻⁶ cm/s. Further, the EC5 in data set [4] was 3 µM.
Turning to `CC(O)(CS(=O)(=O)c1ccc(F)cc1)C(=O)Nc1ccc(C#N)c(C(F)(F)F)c1` (configuration not stated) [BICALUTAMIDE], the remaining at 0.25 h in [1] stood at 99%. In addition, the ED50 in the data set listed under Mus musculus [3] is 3 mg/kg. In addition, testing at 10 µM on hERG (KCNH2) gave an inhibition of 7.4%. Besides, the inhibition entry with LNCaP [10], with LNCaP [11], in the data set with Mus musculus [12] and in the data set with Mus musculus [13] was “inactive” each time.
Molecule `CC1(C)C(=O)N(c2ccc(C#N)c(C(F)(F)F)c2)C(=S)N1c1cccc(S(N)(=O)=O)c1` showed an IC50 on Androgen receptor of 300 nM. The remaining at 0.25 h in data set [1] stood at 100%. Also, the Papp in data set [2] was 8.1 ×10⁻⁶ cm/s. Also, in the data set filed under Mus musculus [3] (Mus musculus, read-out: ED50), the ED50 came to 63 mg/kg. Testing at 10 µM against hERG (KCNH2) gave an inhibition of 41%. Further, the EC5 in data set [4] was > 10 µM.
The molecule `CC1(C)C(=O)N(c2ccc(C#N)c(Cl)c2)C(=S)N1c1cncc(S(N)(=O)=O)c1` displayed an IC50 at Androgen receptor of 2000 nM. The remaining at 0.25 h in [1] amounted to 95%. Further, the Papp in data set [2] amounted to 13 ×10⁻⁶ cm/s. Moreover, the inhibition at 10 µM against hERG (KCNH2) came out at 52%. Further, the EC5 in data set [4] is > 10 µM.
Take `CC1(C)C(=O)N(c2ccc(C#N)c(Cl)c2)C(=S)N1CCCS(N)(=O)=O`: the remaining at 0.25 h in [1] was found to be 100%. Moreover, in data set [2], the Papp is 25 ×10⁻⁶ cm/s. Moreover, the ED50 in the data set filed under Mus musculus [3] (Mus musculus, read-out: ED50) came out at 10 mg/kg. Besides, at 10 µM the inhibition on hERG (KCNH2) was 17%. Besides, in data set [4], the EC5 was > 10 µM.
